The M2OR odorant receptor database

What was measured:
Conditions in all cases: stereoisomer not certain
[1] = biological target: T1, OR10R2 (Homo sapiens) (UniProt Q8NGX6)
T1 sequence (whole entry): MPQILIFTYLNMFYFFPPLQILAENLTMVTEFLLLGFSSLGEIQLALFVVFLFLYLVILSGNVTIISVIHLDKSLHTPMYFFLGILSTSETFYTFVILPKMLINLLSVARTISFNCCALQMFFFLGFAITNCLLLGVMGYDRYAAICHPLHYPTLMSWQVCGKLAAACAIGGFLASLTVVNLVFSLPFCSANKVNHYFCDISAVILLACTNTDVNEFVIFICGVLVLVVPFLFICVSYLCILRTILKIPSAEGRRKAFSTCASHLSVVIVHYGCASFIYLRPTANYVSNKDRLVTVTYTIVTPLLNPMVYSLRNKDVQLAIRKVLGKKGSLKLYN
Outline: (§1)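 Transient luciferase assays in mammalian cell lines were common, though methods varied by source. The values come from published papers and their supplementary material, with extra details from the original authors when needed. Responsive refers to a measured signal the original authors judged statistically different from baseline, and non-responsive (inactive) to the remainder.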

[2] = biological target: T2, OR10S1 (Homo sapiens) (UniProt Q8NGN2)
T2 sequence (whole entry): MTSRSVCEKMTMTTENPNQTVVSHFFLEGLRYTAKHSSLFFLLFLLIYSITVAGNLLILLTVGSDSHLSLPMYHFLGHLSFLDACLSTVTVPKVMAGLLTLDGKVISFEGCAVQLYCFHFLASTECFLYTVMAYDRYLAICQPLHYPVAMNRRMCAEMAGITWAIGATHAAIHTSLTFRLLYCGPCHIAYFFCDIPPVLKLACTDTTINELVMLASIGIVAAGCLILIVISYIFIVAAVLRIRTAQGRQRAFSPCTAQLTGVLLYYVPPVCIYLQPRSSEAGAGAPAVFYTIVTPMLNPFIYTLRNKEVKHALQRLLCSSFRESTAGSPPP
Outline: as §1

[3] = biological target: T3, OR10T2 (Homo sapiens) (UniProt Q8NGX3)
T3 sequence (whole entry): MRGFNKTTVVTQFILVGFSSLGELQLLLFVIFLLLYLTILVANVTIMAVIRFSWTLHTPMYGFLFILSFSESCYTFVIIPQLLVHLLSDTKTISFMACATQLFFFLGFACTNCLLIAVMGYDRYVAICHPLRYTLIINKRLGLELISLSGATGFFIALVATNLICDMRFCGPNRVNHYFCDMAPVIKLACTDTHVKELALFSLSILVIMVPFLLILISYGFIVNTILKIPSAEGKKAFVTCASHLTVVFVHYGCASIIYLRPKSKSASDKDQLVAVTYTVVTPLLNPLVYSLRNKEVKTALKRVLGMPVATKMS
Outline: as §1

[4] = biological target: T4, OR10V1 (Homo sapiens) (UniProt Q8NGI7)
T4 sequence (whole entry): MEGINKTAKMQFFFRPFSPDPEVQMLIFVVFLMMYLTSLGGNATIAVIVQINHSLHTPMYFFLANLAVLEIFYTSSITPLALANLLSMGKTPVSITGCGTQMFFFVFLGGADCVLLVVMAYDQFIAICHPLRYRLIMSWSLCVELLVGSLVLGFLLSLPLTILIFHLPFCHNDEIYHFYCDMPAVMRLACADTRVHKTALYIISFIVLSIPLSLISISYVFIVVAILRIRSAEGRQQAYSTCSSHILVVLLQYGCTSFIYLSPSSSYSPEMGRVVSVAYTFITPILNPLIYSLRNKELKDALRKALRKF
Outline: as §1

[5] = biological target: T5, OR10W1 (Homo sapiens) (UniProt Q8NGF6)
T5 sequence (whole entry): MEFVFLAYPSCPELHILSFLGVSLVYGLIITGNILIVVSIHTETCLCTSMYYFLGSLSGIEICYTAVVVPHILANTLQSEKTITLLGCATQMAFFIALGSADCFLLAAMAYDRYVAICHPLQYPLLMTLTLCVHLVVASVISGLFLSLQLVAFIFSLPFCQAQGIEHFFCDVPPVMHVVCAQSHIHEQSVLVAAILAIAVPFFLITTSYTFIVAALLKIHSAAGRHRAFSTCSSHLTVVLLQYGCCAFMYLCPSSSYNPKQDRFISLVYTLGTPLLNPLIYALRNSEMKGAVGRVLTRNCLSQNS
Outline: as §1

[6] = biological target: T6, OR10X1 (Homo sapiens) (UniProt Q8NGY0)
T6 sequence (whole entry): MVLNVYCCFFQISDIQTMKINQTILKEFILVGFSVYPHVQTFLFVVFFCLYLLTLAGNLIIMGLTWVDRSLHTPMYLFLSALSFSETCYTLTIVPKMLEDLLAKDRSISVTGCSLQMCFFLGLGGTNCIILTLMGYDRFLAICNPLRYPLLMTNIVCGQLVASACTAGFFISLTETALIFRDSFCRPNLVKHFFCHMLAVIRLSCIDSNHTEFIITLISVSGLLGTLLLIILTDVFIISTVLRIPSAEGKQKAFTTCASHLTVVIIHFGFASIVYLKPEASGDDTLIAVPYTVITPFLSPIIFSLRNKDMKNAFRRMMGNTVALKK
Outline: as §1

[7] = biological target: T7, OR10Z1 (Homo sapiens) (UniProt Q8NGY1)
T7 sequence (whole entry): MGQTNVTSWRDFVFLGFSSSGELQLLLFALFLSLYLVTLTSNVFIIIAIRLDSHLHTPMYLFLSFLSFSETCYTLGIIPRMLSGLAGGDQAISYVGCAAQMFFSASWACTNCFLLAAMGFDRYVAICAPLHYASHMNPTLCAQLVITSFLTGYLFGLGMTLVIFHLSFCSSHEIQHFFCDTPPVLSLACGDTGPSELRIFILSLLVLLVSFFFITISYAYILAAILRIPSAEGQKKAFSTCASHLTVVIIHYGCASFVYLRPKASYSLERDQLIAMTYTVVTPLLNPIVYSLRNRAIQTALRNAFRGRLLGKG
Outline: as §1

[8] = biological target: T8, OR11A1 (Homo sapiens) (UniProt Q9GZK7)
T8 sequence (whole entry): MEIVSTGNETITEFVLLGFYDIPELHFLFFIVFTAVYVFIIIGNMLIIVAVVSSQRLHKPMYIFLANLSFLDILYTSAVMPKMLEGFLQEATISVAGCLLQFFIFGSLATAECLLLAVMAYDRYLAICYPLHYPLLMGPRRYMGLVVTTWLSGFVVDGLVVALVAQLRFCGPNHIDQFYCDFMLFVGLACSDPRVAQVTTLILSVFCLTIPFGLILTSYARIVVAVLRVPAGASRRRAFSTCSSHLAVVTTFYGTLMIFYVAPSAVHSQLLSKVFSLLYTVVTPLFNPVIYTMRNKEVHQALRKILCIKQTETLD
Outline: as §1

[9] = biological target: T9, OR11G2 (Homo sapiens) (UniProt Q8NGC1)
T9 sequence (whole entry): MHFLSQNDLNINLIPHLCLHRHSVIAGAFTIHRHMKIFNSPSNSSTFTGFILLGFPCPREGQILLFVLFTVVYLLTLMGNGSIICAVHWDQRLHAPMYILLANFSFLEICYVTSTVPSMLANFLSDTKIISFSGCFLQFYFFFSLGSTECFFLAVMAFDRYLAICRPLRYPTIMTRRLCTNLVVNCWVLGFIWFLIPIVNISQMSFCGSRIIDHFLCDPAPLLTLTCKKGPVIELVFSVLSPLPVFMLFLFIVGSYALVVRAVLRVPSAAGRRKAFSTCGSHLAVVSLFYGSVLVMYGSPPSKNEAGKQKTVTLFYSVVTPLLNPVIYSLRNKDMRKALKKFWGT
Outline: as §1

[10] = biological target: T10, OR11H1 (Homo sapiens) (UniProt Q8NG94)
T10 sequence (whole entry): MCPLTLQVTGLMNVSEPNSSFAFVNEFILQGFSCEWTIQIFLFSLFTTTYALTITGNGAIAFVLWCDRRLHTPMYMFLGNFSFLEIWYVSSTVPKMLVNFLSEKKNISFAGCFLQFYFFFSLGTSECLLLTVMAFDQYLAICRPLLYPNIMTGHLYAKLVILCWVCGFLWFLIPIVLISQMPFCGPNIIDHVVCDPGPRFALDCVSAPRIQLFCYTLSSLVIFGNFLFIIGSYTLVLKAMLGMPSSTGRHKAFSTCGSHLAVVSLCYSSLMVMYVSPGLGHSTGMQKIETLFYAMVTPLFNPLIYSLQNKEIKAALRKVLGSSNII
Outline: as §1

Measured: odorant receptor agonist call;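 note: active if original authors judged signal statistically different from baseline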

CCCCCC(S)C(C)CO (stereo not given)
inactive: all assays above
